In ChEMBL document CHEMBL4308827 (J Med Chem, 2018):
Calls of active or inactive are those of the source. The rule behind the calls is not given here.

Experiments:
[1] = species: Homo sapiens; experiment: Displacement of [3H]JNJ-46281222 from human mGlu2 C7957.33x34A mutant receptor transiently expressed in CHOK1 cell membranes at 10 times IC50 after 1 hr by liquid scintillation counting method
[2] = species: Homo sapiens; experiment: Displacement of [3H]JNJ-46281222 from human mGlu2 R6353.32x32A mutant receptor transiently expressed in CHOK1 cell membranes at 10 times IC50 after 1 hr by liquid scintillation counting method
[3] = molecular target: T1, Metabotropic glutamate receptor 2 (Homo sapiens, UniProt Q14416); experiment: Displacement of [3H]JNJ-46281222 from human mGlu2 receptor expressed in CHOK1 cell membranes at IC50 after 1 hr in presence of glutamate by microbeta scintillation counting method
Target sequence in this assay (Q14416 19-872 limits assumed): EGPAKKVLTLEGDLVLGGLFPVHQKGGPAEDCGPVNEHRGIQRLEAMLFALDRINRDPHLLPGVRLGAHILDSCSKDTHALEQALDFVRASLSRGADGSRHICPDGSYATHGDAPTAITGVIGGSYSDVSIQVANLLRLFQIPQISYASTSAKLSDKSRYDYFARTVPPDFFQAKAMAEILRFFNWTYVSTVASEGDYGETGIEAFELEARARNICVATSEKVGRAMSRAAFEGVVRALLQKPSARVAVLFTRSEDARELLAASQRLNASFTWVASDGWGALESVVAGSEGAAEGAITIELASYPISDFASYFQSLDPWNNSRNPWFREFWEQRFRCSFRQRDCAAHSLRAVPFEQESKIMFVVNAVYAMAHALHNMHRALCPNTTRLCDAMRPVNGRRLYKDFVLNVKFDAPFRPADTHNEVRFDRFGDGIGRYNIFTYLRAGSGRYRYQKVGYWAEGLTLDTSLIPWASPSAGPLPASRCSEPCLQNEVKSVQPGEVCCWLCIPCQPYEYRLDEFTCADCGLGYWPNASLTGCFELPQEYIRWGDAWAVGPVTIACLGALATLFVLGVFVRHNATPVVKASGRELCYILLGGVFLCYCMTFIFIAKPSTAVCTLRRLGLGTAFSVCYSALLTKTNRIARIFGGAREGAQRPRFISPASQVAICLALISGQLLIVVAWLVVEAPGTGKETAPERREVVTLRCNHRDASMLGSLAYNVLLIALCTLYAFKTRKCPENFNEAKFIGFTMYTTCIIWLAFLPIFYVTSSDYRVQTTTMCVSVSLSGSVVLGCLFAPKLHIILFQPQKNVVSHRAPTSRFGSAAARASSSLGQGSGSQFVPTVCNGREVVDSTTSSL

[4] = Displacement of [3H]JNJ-46281222 from human mGlu2 T7917.29x30A mutant receptor transiently expressed in CHOK1 cell membranes after 1 hr by liquid scintillation counting method
[5] = molecular target: T1, Metabotropic glutamate receptor 2; experiment: Positive allosteric modulation of human mGlu2 receptor expressed in CHOK1 cell membranes assessed as increase in glutamate-induced [35S]GTPgammaS binding measured after 1 hr by scintillation spectrometry method; format: functional
[6] = molecular target: T1, Metabotropic glutamate receptor 2; experiment: Positive allosteric modulation of human mGlu2 receptor expressed in CHOK1 cell membranes assessed as increase in glutamate-induced [35S]GTPgammaS binding at 10 times IC50 test compound added before washing steps preincubated for 30 mins followed by [35S]GTPgammaS addition and measured after 30 mins by scintillation spectrometry method; format: functional
Target sequence in this assay (Q14416 19-872 limits assumed): as above

[7] = molecular target: T1, Metabotropic glutamate receptor 2; experiment: Positive allosteric modulation of human mGlu2 receptor expressed in CHOK1 cell membranes assessed as increase in glutamate-induced [35S]GTPgammaS binding preincubated for 3 hrs followed by [35S]GTPgammaS addition and measured after 1 hr by scintillation spectrometry method; format: functional
[8] = species: Homo sapiens; experiment: Displacement of [3H]JNJ-46281222 from human mGlu2 T7917.29x30A mutant receptor transiently expressed in CHOK1 cell membranes preincubated for 3 hrs followed by [3H]JNJ-46281222 addition and measured after 1 hr by liquid scintillation counting method
[9] = molecular target: T1, Metabotropic glutamate receptor 2; experiment: Irreversible positive allosteric modulation of human mGlu2 receptor expressed in CHOK1 cell membranes assessed as increase in glutamate-induced [35S]GTPgammaS binding at 10 times IC50 preincubated for 30 mins followed by compound washout and subsequent [35S]GTPgammaS addition and measured after 30 mins by scintillation spectrometry method; format: functional
Target sequence in this assay (Q14416 19-872 limits assumed): as above

[10] = molecular target: T1, Metabotropic glutamate receptor 2; experiment: Positive allosteric modulation of human mGlu2 receptor expressed in CHOK1 cell membranes assessed as increase in glutamate-induced [35S]GTPgammaS binding preincubated for 30 mins followed by [35S]GTPgammaS addition and measured after 90 mins by scintillation spectrometry method; format: functional
[11] = system: Metabotropic glutamate receptor 2 (Homo sapiens), Q14416 [Y787A]; experiment: Displacement of [3H]JNJ-46281222 from human mGlu2 Y787A mutant receptor transiently expressed in CHOK1 cell membranes at 10 times IC50 after 1 hr by liquid scintillation counting method
[12] = molecular target: T1, Metabotropic glutamate receptor 2; experiment: Ratio of EC50 for positive allosteric modulation of human mGlu2 receptor expressed in CHOK1 cell membranes assessed as increase in glutamate-induced [35S]GTPgammaS binding co-incubated with [35S]GTPgammaS to EC50 for positive allosteric modulation of human mGlu2 receptor expressed in CHOK1 cell …; format: functional
Target sequence in this assay (Q14416 19-872 limits assumed): as above

[13] = molecular target: T1, Metabotropic glutamate receptor 2; experiment: Displacement of [3H]JNJ-46281222 from human mGlu2 receptor expressed in CHOK1 cell membranes after 1 hr by microbeta scintillation counting method
[14] = molecular target: T1, Metabotropic glutamate receptor 2; experiment: Displacement of [3H]JNJ-46281222 from human mGlu2 receptor transiently expressed in CHOK1 cell membranes after 1 hr by liquid scintillation counting method
[15] = molecular target: T1, Metabotropic glutamate receptor 2; experiment: Displacement of [3H]JNJ-46281222 from human mGlu2 receptor expressed in CHOK1 cell membranes assessed as association rate constant after 1 hr in presence of glutamate by microbeta scintillation counting method
Target sequence in this assay (Q14416 19-872 limits assumed): as above

[16] = molecular target: T1, Metabotropic glutamate receptor 2; experiment: Ratio of Ki for human mGlu2 receptor expressed in CHOK1 cell membranes without preincubation to Ki for human mGlu2 receptor expressed in CHOK1 cell membranes preincubated for 3 hrs; format: cell-based
How it was run: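 CHO-K1 membranes stably expressing hmGlu2 (butyrate-induced, 15 µg) were pre-coupled to WGA SPA beads. […] Nonspecific binding was defined with 10 µM JNJ-40068782. Mean of ≥3 experiments in duplicate.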
Target sequence in this assay (Q14416 19-872 limits assumed): as above

[17] = system: Metabotropic glutamate receptor 2 (Homo sapiens), Q14416 [R720A]; experiment: Displacement of [3H]JNJ-46281222 from human mGlu2 R720A mutant receptor transiently expressed in CHOK1 cell membranes at 10 times IC50 after 1 hr by liquid scintillation counting method
[18] = molecular target: T1, Metabotropic glutamate receptor 2; experiment: Displacement of [3H]JNJ-46281222 from human mGlu2 receptor expressed in CHOK1 cell membranes preincubated for 3 hrs followed by [3H]JNJ-46281222 addition and measured after 1 hr by microbeta scintillation counting method
[19] = molecular target: T1, Metabotropic glutamate receptor 2; experiment: Irreversible displacement of [3H]JNJ-46281222 from human mGlu2 receptor expressed in CHOK1 cell membranes at 10 times IC50 preincubated for 1 hr in presence of glutamate followed by compound washout and [3H]JNJ-46281222 addition measured after 1 hr by microbeta scintillation counting method
[20] = molecular target: Metabotropic glutamate receptor 1 (Homo sapiens) (UniProt Q13255); experiment: Agonist activity at human mGlu1 receptor expressed in HEK293 cells by calcium assay; format: functional, cell-based
Sequence of Metabotropic glutamate receptor 1 (Homo sapiens) (Q13255 19-1194 limits assumed): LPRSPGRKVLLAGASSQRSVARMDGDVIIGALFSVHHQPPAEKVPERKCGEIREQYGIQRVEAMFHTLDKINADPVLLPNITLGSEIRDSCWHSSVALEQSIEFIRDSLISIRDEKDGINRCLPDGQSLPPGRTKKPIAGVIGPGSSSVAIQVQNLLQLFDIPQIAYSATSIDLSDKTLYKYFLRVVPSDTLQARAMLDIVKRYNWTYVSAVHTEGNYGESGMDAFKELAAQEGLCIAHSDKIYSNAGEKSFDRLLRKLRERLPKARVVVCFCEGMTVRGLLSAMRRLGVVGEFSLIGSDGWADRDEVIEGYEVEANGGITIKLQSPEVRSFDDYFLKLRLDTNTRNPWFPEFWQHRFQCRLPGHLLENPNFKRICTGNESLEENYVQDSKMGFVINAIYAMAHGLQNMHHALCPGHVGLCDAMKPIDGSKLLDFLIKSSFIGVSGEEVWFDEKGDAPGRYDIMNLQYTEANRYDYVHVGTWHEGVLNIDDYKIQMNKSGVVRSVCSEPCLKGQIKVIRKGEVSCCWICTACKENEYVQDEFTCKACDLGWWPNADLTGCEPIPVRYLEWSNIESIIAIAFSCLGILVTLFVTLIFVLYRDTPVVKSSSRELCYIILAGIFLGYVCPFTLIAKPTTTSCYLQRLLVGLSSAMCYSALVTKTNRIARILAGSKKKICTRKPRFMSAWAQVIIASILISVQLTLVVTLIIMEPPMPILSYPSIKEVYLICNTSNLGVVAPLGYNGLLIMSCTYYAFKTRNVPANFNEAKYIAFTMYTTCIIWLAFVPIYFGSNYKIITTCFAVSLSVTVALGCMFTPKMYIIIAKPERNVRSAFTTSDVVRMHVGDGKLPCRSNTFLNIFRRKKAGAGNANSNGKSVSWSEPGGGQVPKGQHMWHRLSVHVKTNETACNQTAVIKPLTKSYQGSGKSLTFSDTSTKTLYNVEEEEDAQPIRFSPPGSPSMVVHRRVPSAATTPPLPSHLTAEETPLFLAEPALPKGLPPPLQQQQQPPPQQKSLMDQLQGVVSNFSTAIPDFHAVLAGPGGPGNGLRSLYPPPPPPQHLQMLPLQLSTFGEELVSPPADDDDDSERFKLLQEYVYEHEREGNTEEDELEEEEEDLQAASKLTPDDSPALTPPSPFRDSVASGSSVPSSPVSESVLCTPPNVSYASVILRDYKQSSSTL

[21] = molecular target: Metabotropic glutamate receptor 8 (Homo sapiens) (UniProt O00222); experiment: Agonist activity at human mGlu8 receptor expressed in HEK293 cells by calcium assay; format: functional, cell-based
[22] = molecular target: Metabotropic glutamate receptor 1 (Homo sapiens) (UniProt Q13255); experiment: Antagonist activity at human mGlu1 receptor expressed in HEK293 cells by calcium assay; format: functional, cell-based
[23] = molecular target: Metabotropic glutamate receptor 3 (Homo sapiens) (UniProt Q14832); experiment: Antagonist activity at human mGlu3 receptor expressed in HEK293 cells by calcium assay; format: functional, cell-based
Sequence of Metabotropic glutamate receptor 3 (Homo sapiens) (Q14832 23-879 limits assumed): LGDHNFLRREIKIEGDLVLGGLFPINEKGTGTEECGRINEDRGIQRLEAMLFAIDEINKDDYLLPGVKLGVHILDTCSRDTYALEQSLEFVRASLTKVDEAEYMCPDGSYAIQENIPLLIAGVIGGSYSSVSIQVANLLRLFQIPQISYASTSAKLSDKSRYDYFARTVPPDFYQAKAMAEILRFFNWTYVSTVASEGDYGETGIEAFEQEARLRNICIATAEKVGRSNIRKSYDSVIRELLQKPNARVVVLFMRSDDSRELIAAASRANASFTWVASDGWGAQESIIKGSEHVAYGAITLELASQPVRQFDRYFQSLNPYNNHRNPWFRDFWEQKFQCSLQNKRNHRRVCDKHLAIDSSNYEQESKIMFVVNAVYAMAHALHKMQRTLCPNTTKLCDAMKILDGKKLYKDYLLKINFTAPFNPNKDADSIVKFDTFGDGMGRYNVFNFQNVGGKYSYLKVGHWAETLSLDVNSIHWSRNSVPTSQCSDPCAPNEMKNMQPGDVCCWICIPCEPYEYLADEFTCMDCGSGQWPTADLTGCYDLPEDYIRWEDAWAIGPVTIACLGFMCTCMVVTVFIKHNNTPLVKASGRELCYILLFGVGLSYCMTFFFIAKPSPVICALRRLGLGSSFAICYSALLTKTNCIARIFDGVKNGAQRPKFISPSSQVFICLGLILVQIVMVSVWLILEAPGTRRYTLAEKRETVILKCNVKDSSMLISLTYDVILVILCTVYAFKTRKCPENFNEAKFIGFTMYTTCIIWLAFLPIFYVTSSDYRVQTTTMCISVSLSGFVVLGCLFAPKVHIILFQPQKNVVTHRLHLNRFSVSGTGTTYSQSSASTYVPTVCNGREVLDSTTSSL

[24] = molecular target: Metabotropic glutamate receptor 1 (Homo sapiens) (UniProt Q13255); experiment: Positive allosteric modulation of human mGlu1 receptor expressed in HEK293 cells by calcium assay; format: functional, cell-based
[25] = molecular target: Metabotropic glutamate receptor 5 (Homo sapiens) (UniProt P41594); experiment: Positive allosteric modulation of human mGlu5 receptor expressed in HEK293 cells by calcium assay; format: functional, cell-based
Sequence of Metabotropic glutamate receptor 5 (Homo sapiens) (P41594 21-1212 limits assumed): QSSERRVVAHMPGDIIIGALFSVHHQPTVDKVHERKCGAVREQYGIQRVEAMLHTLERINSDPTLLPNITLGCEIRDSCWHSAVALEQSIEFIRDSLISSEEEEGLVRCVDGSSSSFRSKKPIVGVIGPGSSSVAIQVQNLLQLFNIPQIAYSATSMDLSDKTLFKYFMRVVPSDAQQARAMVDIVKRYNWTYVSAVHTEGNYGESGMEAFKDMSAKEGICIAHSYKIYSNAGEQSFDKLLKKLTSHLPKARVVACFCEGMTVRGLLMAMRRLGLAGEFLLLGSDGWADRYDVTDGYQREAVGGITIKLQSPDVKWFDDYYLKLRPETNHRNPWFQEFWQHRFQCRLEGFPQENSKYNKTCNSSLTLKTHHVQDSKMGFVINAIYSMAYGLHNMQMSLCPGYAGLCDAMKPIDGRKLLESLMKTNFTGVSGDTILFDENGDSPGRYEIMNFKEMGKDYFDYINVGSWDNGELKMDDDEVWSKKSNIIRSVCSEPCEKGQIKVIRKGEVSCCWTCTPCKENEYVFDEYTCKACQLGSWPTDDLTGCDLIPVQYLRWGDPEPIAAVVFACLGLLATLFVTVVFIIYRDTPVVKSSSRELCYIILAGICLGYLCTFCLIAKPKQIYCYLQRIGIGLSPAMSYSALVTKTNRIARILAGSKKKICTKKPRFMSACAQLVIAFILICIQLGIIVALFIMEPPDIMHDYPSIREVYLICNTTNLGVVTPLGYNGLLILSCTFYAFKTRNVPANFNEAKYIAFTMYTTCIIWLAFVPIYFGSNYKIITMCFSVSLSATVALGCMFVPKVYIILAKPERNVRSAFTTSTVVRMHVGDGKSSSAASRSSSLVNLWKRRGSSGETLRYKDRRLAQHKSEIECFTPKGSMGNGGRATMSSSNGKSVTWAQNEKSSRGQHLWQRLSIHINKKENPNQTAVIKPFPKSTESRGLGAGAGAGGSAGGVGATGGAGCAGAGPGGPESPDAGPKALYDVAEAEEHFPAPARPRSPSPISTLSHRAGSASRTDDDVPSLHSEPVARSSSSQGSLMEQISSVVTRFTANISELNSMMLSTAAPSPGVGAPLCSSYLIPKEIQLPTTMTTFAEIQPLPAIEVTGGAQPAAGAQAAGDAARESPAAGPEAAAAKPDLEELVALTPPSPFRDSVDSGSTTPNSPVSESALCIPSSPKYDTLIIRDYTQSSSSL

[26] = molecular target: T1, Metabotropic glutamate receptor 2; experiment: Displacement of [3H]JNJ-46281222 from human mGlu2 receptor expressed in CHOK1 cell membranes assessed as residence time after 1 hr in presence of glutamate by microbeta scintillation counting method
[27] = molecular target: T1, Metabotropic glutamate receptor 2; experiment: Displacement of [3H]JNJ-46281222 from human mGlu2 receptor expressed in CHOK1 cell membranes assessed as dissociation rate constant after 1 hr in presence of glutamate by microbeta scintillation counting method
[28] = molecular target: Metabotropic glutamate receptor 3 (Homo sapiens) (UniProt Q14832); experiment: Agonist activity at human mGlu3 receptor expressed in HEK293 cells by calcium assay; format: functional, cell-based
[29] = molecular target: Metabotropic glutamate receptor 3 (Homo sapiens) (UniProt Q14832); experiment: Positive allosteric modulation of human mGlu3 receptor expressed in HEK293 cells by calcium assay; format: functional, cell-based
[30] = molecular target: Metabotropic glutamate receptor 8 (Homo sapiens) (UniProt O00222); experiment: Antagonist activity at human mGlu8 receptor expressed in HEK293 cells by calcium assay; format: functional, cell-based
[31] = molecular target: Metabotropic glutamate receptor 5 (Homo sapiens) (UniProt P41594); experiment: Antagonist activity at human mGlu5 receptor expressed in HEK293 cells by calcium assay; format: functional, cell-based
[32] = molecular target: Metabotropic glutamate receptor 5 (Homo sapiens) (UniProt P41594); experiment: Agonist activity at human mGlu5 receptor expressed in HEK293 cells by calcium assay; format: functional, cell-based

Compound | inhibition [1] | inhibition [2] | EC50 [10] | Ki [13] | K [15] | Ki [18] | inhibition [19] | TIME [26] | K [27] | other results
FC(F)(F)c1c(CN2CCC(c3ccccc3)CC2)ccn2c(CC3CC3)nnc12 | inactive | inactive | – | – | – | – | – | – | – | –
O=C(Nc1ccc(-c2ccn3c(CC4CC4)nnc3c2C(F)(F)F)cc1)c1ccc(S(=O)(=O)F)cc1 | Active | Active | 158 nM | 61.7 nM | 3.2 ×10³ /M/s | 6.17 nM | Active | – | – | inhibition [3]: inactive; pKi [4]: 6.45; EC50 [5]: 1260 nM; Activity [6]: Active; EC50 [7]: 178 nM; inhibition [8]: inactive; Activity [9]: Active; inhibition [11]: Active; Ratio EC50 [12]: 7; Ki [14]: 174 nM; Ratio Ki [16]: 10; inhibition [17]: Active
O=C(Nc1cccc(-c2ccn3c(CC4CC4)nnc3c2C(F)(F)F)c1)c1ccc(S(=O)(=O)F)cc1 | – | – | 158 nM | 112 nM | 2.1 ×10⁴ /M/s | 166 nM | inactive | 0.3 h | 0.00091 s⁻¹ | Activity [20]: inactive; Activity [21]: inactive; inhibition [22]: inactive; inhibition [23]: inactive; Activity [24]: inactive; Activity [25]: inactive; Activity [28]: inactive; Activity [29]: inactive; inhibition [30]: inactive; inhibition [31]: inactive; Activity [32]: inactive
O=C(NCc1ccc(-c2ccn3c(CC4CC4)nnc3c2C(F)(F)F)cc1)c1ccc(S(=O)(=O)F)cc1 | – | – | 15.1 nM | 5.75 nM | 2.2 ×10⁵ /M/s | 4.17 nM | inactive | 0.483 h | 0.00057 s⁻¹ | –
